Data reported in ChEMBL document CHEMBL3352012, “Synthesis and evaluation of novel podophyllotoxin derivatives as potential antitumor agents” (Eur J Med Chem, 2014).
Activity calls are given as the source filed them. The calls are words filed in the database; no cut-off is given here.

Assays:
HeLa = experiment: Cytotoxicity against human HeLa cells after 48 hrs by MTT assay; assay type: functional, cell-based
Outline: (§1)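 Cells kept in RPMI-1640 with 10% FBS, 2 mmol/L glutamine, penicillin and streptomycin at 37 °C, 5% CO2. Seeded at 5 × 10³ cells/well and left 24 h to attach, then exposed to compounds or etoposide reference for 48 h. MTT (5 mg/mL) added for 4 h at 37 °C, supernatant removed, formazan dissolved in DMSO, absorbance read at 490 nm.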

K562 [1] = experiment: Resistance index, ratio of IC50 for human K562/A02 cells to IC50 for human K562 cells; assay type: functional
K562 [2] = experiment: Cytotoxicity against human K562 cells after 48 hrs by MTT assay; assay type: functional, cell-based; settings: for IC50: K562, 48 h; outline: as §1
[3] = (§2) Cytotoxicity against human K562/A02 cells after 48 hrs by MTT assay; assay type: functional, cell-based; settings: K562/A02, 48 h; outline: as §1
[4] = Reduction in MDR1 mRNA expression in human K562/A02 cells at 6 uM incubated for 48 hrs by RT-PCR method; assay type: functional, cell-based
Outline: (§3)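 K562 and K562/A02 cells seeded 1 × 10⁵/well in 10% FCS/RPMI-1640; compound added 24 h later, then cultured another 48 h. Total RNA extracted with Trizol, checked at 260/280 nm, reverse transcribed; MDR-1 (157 bp) and β-actin (540 bp) amplified, products run on agarose gel, stained, MDR-1 normalised to β-actin against untreated control.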

K562/A02 [5] = experiment: Induction of apoptosis in human K562/A02 cells assessed as necrotic cells level at 6 uM after 48 hrs by Annexin V-FITC and propidium iodide double staining based flow cytometry (reference value: 1.53%); assay type: functional
K562/A02 [6] = experiment: Induction of apoptosis in human K562/A02 cells assessed as late apoptotic cells level at 6 uM after 48 hrs by Annexin V-FITC and propidium iodide double staining based flow cytometry (reference value: 1.58%); assay type: functional
K562/A02 [7] = experiment: Induction of apoptosis in human K562/A02 cells assessed as viable cells level at 6 uM after 48 hrs by Annexin V-FITC and propidium iodide double staining based flow cytometry (reference value: 90.7%); assay type: functional
K562/A02 [8] = experiment: Induction of apoptosis in human K562/A02 cells assessed as early apoptotic cells level at 6 uM after 48 hrs by Annexin V-FITC and propidium iodide double staining based flow cytometry (reference value: 6.23%); assay type: functional
K562/A02 [9] = experiment: Induction of apoptosis in human K562/A02 cells at 12 uM after 48 hrs by Annexin V-FITC and propidium iodide double staining based flow cytometry (reference value: 7.9 +/- 1.34%); assay type: functional
K562/A02 [10] = experiment: Induction of apoptosis in human K562/A02 cells assessed as early apoptotic cells level at 12 uM after 48 hrs by Annexin V-FITC and propidium iodide double staining based flow cytometry (reference value: 6.23%); assay type: functional
K562/A02 [11] = experiment: Induction of apoptosis in human K562/A02 cells assessed as late apoptotic cells level at 12 uM after 48 hrs by Annexin V-FITC and propidium iodide double staining based flow cytometry (reference value: 1.58%); assay type: functional
K562/A02 [12] = experiment: Induction of apoptosis in human K562/A02 cells assessed as viable cells level at 3 uM after 48 hrs by Annexin V-FITC and propidium iodide double staining based flow cytometry (reference value: 90.7%); assay type: functional
K562/A02 [13] = experiment: Induction of apoptosis in human K562/A02 cells assessed as induction of large cytoplasmic vacuoles at 6 uM after 48 hrs by Hoechst-33342 staining based fluorescence microscopy; assay type: functional, cell-based
Outline: (§4)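 K562/A02 cells treated 48 h at 3, 6 or 12 concentration levels alongside untreated control and 6 etoposide; nuclei stained with Hoechst 33342 and viewed by fluorescence microscopy at 400× for chromatin condensation, nuclear fragmentation and other apoptotic morphology.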

K562/A02 [14] = experiment: Induction of apoptosis in human K562/A02 cells assessed as late apoptotic cells level at 3 uM after 48 hrs by Annexin V-FITC and propidium iodide double staining based flow cytometry (reference value: 1.58%); assay type: functional
K562/A02 [15] = experiment: Induction of apoptosis in human K562/A02 cells assessed as induction of chromatin condensation at 12 uM after 48 hrs by Hoechst-33342 staining based fluorescence microscopy; assay type: functional, cell-based; outline: as §4
K562/A02 [16] = experiment: Induction of apoptosis in human K562/A02 cells assessed as induction of abnormal mitotic figures at 6 uM after 48 hrs by Hoechst-33342 staining based fluorescence microscopy; assay type: functional, cell-based; outline: as §4
K562/A02 [17] = experiment: Induction of apoptosis in human K562/A02 cells assessed as viable cells level at 12 uM after 48 hrs by Annexin V-FITC and propidium iodide double staining based flow cytometry (reference value: 90.7%); assay type: functional
K562/A02 [18] = experiment: Induction of apoptosis in human K562/A02 cells assessed as induction of multinucleation at 6 uM after 48 hrs by Hoechst-33342 staining based fluorescence microscopy; assay type: functional, cell-based; outline: as §4
K562/A02 [19] = experiment: Induction of apoptosis in human K562/A02 cells assessed as early apoptotic cells level at 3 uM after 48 hrs by Annexin V-FITC and propidium iodide double staining based flow cytometry (reference value: 6.23%); assay type: functional
K562/A02 [20] = experiment: Induction of apoptosis in human K562/A02 cells assessed as necrotic cells level at 12 uM after 48 hrs by Annexin V-FITC and propidium iodide double staining based flow cytometry (reference value: 1.53%); assay type: functional
[21] = Reduction in MDR1 mRNA expression in human K562/A02 cells incubated for 48 hrs by RT-PCR method; assay type: functional, cell-based; outline: as §3
[22] = Reduction in MDR1 mRNA expression in human K562/A02 cells at 6 uM incubated for 48 hrs by RT-PCR method relative to untreated control; assay type: functional, cell-based; outline: as §3
K562/A02 [23] = experiment: Induction of apoptosis in human K562/A02 cells assessed as necrotic cells level at 3 uM after 48 hrs by Annexin V-FITC and propidium iodide double staining based flow cytometry (reference value: 1.53%); assay type: functional
K562/A02 [24] = experiment: Induction of apoptosis in human K562/A02 cells assessed as induction of nuclear fragmentation at 12 uM after 48 hrs by Hoechst-33342 staining based fluorescence microscopy; assay type: functional, cell-based; outline: as §4
K562/A02 [25] = experiment: Induction of apoptosis in human K562/A02 cells assessed as induction of large cells formation at 6 uM after 48 hrs by Hoechst-33342 staining based fluorescence microscopy; assay type: functional, cell-based; outline: as §4
K562/A02 [26] = experiment: as §2; assay type: functional, cell-based; outline: as §1
[27] = Reduction in MDR1 mRNA expression in human K562/A02 cells assessed as MDR1 mRNA levels at 12 uM incubated for 48 hrs by RT-PCR method (reference value: 100%); assay type: functional, cell-based; design: scale not given: the % may be the effect or the level left; outline: as §3
K562/A02 [28] = experiment: Induction of apoptosis in human K562/A02 cells assessed as induction of membrane blebbing at 12 uM after 48 hrs by Hoechst-33342 staining based fluorescence microscopy; assay type: functional, cell-based; outline: as §4
K562/A02 [29] = experiment: Induction of apoptosis in human K562/A02 cells assessed as induction of cell shrinkage and detachment at 12 uM after 48 hrs by Hoechst-33342 staining based fluorescence microscopy; assay type: functional; outline: as §4

## COc1cc([C@@H]2c3cc4c(cc3[C@@H](NCc3ccc(CN(C)C)o3)[C@H]3COC(=O)[C@H]23)OCO4)cc(OC)c1OC
HeLa
  IC50: 14.2 µM
K562 [1]
  Ratio IC50: 5.11
K562 [2]
  IC50: 6.91 µM
[3]
  IC50: 35.3 µM

## COc1cc([C@@H]2c3cc4c(cc3[C@@H](NCc3ccc(CN(C)C)o3)[C@H]3COC(=O)[C@H]23)OCO4)cc(OC)c1O
HeLa
  IC50: 0.51 µM
K562 [1]
  Ratio IC50: 8.89
K562 [2]
  IC50: 7.89 µM
[3]
  IC50: 70.1 µM

## COc1cc([C@@H]2c3cc4c(cc3[C@@H](NCc3ccc([N+](=O)[O-])o3)[C@H]3COC(=O)[C@H]23)OCO4)cc(OC)c1O
HeLa
  IC50: 6.64 µM
K562 [1]
  Ratio IC50: 6.41
K562 [2]
  IC50: 9.24 µM
[3]
  IC50: 59.2 µM

## COc1cc([C@@H]2c3cc4c(cc3[C@@H](O[C@@H]3O[C@@H]5CO[C@@H](C)O[C@H]5[C@H](O)[C@H]3O)[C@H]3COC(=O)[C@H]23)OCO4)cc(OC)c1O [ETOPOSIDE]
[4]
  MDR1 mRNA reduction (qualitative): Active
K562 [1]
  Ratio IC50: 69.29
K562/A02 [5]
  Activity: 2.52%
K562/A02 [6]
  Activity: 7.98%
K562 [2]
  IC50: 3.39 µM
K562/A02 [7]
  Activity: 61.1%
K562/A02 [8]
  Activity: 28.4%
[3]
  IC50: 235 µM

## COc1cc([C@@H]2c3cc4c(cc3[C@@H](NCc3ccc(CN5CCN(C)CC5)o3)[C@H]3COC(=O)[C@H]23)OCO4)cc(OC)c1OC
HeLa
  IC50: 15.3 µM
K562 [1]
  Ratio IC50: >100
K562 [2]
  IC50: > 100 µM
[3]
  IC50: > 1000 µM

## COc1cc([C@@H]2c3cc4c(cc3[C@@H](NCc3ccco3)[C@H]3COC(=O)[C@H]23)OCO4)cc(OC)c1O
HeLa
  IC50: 70.5 µM
K562 [1]
  Ratio IC50: >100
K562 [2]
  IC50: > 100 µM
[3]
  IC50: > 1000 µM

## COc1cc([C@@H]2c3cc4c(cc3[C@@H](NCc3ccc([N+](=O)[O-])o3)[C@H]3COC(=O)[C@H]23)OCO4)cc(OC)c1OC
K562/A02 [9]
  Activity: 65.35%
HeLa
  IC50: 7.55 µM
K562/A02 [10]
  Activity: 56.3%
K562/A02 [11]
  Activity: 8.05%
K562/A02 [12]
  Activity: 77.3%
[4]
  MDR1 mRNA reduction (qualitative): Active
K562/A02 [13]
  Activity: Active
K562 [1]
  Ratio IC50: 0.905
K562/A02 [14]
  Activity: 4.02%
K562/A02 [15]
  Activity: Active
K562/A02 [16]
  Activity: Active
K562/A02 [17]
  Activity: 34.5%
K562/A02 [18]
  Activity: Active
K562/A02 [5]
  Activity: 13.5%
K562/A02 [6]
  Activity: 11.9%
K562/A02 [19]
  Activity: 14.8%
K562/A02 [20]
  Activity: 1.09%
[21]
  inhibition: Dose-dependent effect
K562 [2]
  growth inhibition (GI): Dose-dependent effect
  IC50: 5.99 µM
K562/A02 [7]
  Activity: 46.4%
K562/A02 [8]
  Activity: 28.2%
[22]
  inhibition: 70%
K562/A02 [23]
  Activity: 3.9%
K562/A02 [24]
  Activity: Active
K562/A02 [25]
  Activity: Active
K562/A02 [26]
  growth inhibition (GI): Dose-dependent effect
[3]
  IC50: 5.42 µM
[27]
  Activity: 31.2%
K562/A02 [28]
  Activity: Active
K562/A02 [29]
  Activity: Active

## CCN(CC)Cc1ccc(CN[C@@H]2c3cc4c(cc3[C@@H](c3cc(OC)c(O)c(OC)c3)[C@H]3C(=O)OC[C@@H]32)OCO4)o1
HeLa
  IC50: 6.38 µM
[4]
  MDR1 mRNA reduction (qualitative): Active
K562 [1]
  Ratio IC50: >100
K562 [2]
  IC50: 8.25 µM
[22]
  inhibition: 35%
[3]
  IC50: > 1000 µM

## CCN1CCN(Cc2ccc(CN[C@@H]3c4cc5c(cc4[C@@H](c4cc(OC)c(OC)c(OC)c4)[C@H]4C(=O)OC[C@@H]43)OCO5)o2)CC1
HeLa
  IC50: > 100 µM
K562 [1]
  Ratio IC50: >100
K562 [2]
  IC50: > 100 µM
[3]
  IC50: > 1000 µM
